The test system of assay [1] is A549. Nature of the assay: Antiproliferative activity against human A549 cells assessed as cell growth inhibition after 48 hrs by XTT assay. It is filed as functional, cell-based. The note with it: A549, 48 h. Put shortly: (§1)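 NB4 grown in RPMI 1640 with 10% FBS and penicillin/streptomycin, A549 and MCF-7 in DMEM, all at 37 °C and 5% CO2. Cells seeded at 1.5∙10⁴ (NB4) or 1.0∙10⁴ (A549, MCF-7) per well. Adherent lines dosed 24 h after plating, NB4 shortly after. Triplicate concentrations from 0.1 to 100, DMSO control at 0.5% v/v. After 48 h exposure, XTT added for 2 h. A450 minus A690 read, GI50 reported with SE.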

Assay [2] deals with MCF7. Nature of the assay: Cell cycle arrest in human MCF7 cells assessed as increase in cell population at G2/M phase at 10 uM after 48 hrs by flow cytometry. It is filed as functional, cell-based. Put shortly: (§2)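 Cells seeded in 6-well plates at 1∙10⁶ (NB4) or 0.45∙10⁶ (A549, MCF-7) per well. Treated for 48 h at 10 (NB4, MCF-7), 20 and 30 (A549), or, for NB4, a lower 5; DMSO solvent control. Cell cycle phase distribution and sub-G1 measured by flow cytometry. Mean of two independent experiments.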
On the technique in general: A flow cytometer gives signals particle by particle.

In assay [3] the test system is MCF7. The assay can be described thus: Antiproliferative activity against human MCF7 cells assessed as cell growth inhibition after 48 hrs by XTT assay. It is filed as functional, cell-based. To be noted: MCF7, 48 h. A digest of the protocol:
as §1
(Formazan colour is commonly taken as a measure of viable cells.)

Assay [4] is described as follows: Cell cycle arrest in human NB4 cells assessed as increase in cell population at G2/M phase at 5 uM after 48 hrs by flow cytometry. The note with it: NB-4. In kind it is functional, cell-based. A digest of the protocol: as §2
The nature of assay [5]: Antiproliferative activity against human NB4 cells assessed as cell growth inhibition after 48 hrs by XTT assay. In kind it is functional, cell-based. To be noted: NB-4, 48 h. Put shortly:
as §1

In assay [6] the test system is MCF7. Nature of the assay: Cell cycle arrest in human MCF7 cells assessed as increase in cell population at S phase at 10 uM after 48 hrs by flow cytometry. It is filed as functional, cell-based. A digest of the protocol:
as §2

Assay [7] has as its system NB-4. Nature of the assay: Induction of cell death in human NB4 cells assessed as elevated sub-G1 population at 10 uM after 48 hrs by flow cytometry. In kind it is functional, cell-based. A digest of the protocol: as §2
Assay [8] concerns MCF7. Nature of the assay: Induction of apoptosis in human MCF7 cells at 10 uM after 24 to 48 hrs by annexin V binding assay. In kind it is functional, cell-based. A digest of the protocol: (§3)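 Cells seeded in 6-well plates at 1∙10⁶ (NB4) or 0.45∙10⁶ (A549, MCF-7) per well. Treated at 5 (NB4), 20 and 30 (A549) or 10 (MCF-7). Apoptotic cell percentage measured by annexin V binding after 24 and 48 h. Mean of two independent experiments.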

The nature of assay [9]: Cell cycle arrest in human NB4 cells assessed as increase in cell population at S phase at 5 uM after 48 hrs by flow cytometry. In kind it is functional, cell-based. To be noted: NB-4. Put shortly: as §2
The test system of assay [10] is NB-4. The assay can be described thus: Acceleration of RA-induced granulocytic differentiation in human NB4 cells in presence of all-trans retinoic acid relative to control. It is filed as functional.
Assay [11] in a line: Induction of apoptosis in human NB4 cells assessed as cell death. In kind it is functional, NB-4. A digest of the protocol: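 NB4 acute promyelocytic leukemia cells were grown in RPMI 1640 + GlutaMAX with 10% FBS and penicillin/streptomycin at 37 °C under 5% CO₂. Cells were seeded in 6-well plates at 1∙10⁶ per well and treated for 24 and 48 h; DMSO served as the solvent control. Apoptotic cells were quantified by annexin V binding. Values are the mean of two independent experiments.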

Assay [12] concerns NB-4. The assay can be described thus: Induction of apoptosis in human NB4 cells at 5 uM after 24 to 48 hrs by annexin V binding assay. It is filed as functional, cell-based. A digest of the protocol:
as §3

Assay [13] can be described thus: Cell cycle arrest in human NB4 cells assessed as accumulation of cells at G0/G1 phase at 1 uM after 24 hrs by flow cytometry in presence of 1 uM all-trans retinoic acid. In kind it is functional, cell-based. The note with it: NB-4.
Assay [14] in a line: Cell cycle arrest at G0/G1 phase in human NB4 cells at 1 uM by flow cytometry. In kind it is functional, cell-based. The note with it: NB-4.
Assay [15] in a line: Cell cycle arrest in human NB4 cells assessed as increase in cell population at G0/G1 phase at 5 uM after 48 hrs by flow cytometry. It is filed as functional, cell-based. The note with it: NB-4. A digest of the protocol:
as §2

Assay [16] has as its system NB-4. The assay can be described thus: Acceleration of RA-induced granulocytic differentiation in human NB4 cells at 1 uM after 48 hrs by CD11b assay in presence of 1 uM all-trans retinoic acid (reference value: 79.9%). It is filed as functional.
Assay [17] relates to NB-4. Nature of the assay: Antiproliferative activity against human NB4 cells assessed as decrease in cell viability at 1uM in presence of 1 uM all-trans retinoic acid after 96 hrs by trypan blue exclusion test. It is filed as functional, cell-based. Put shortly:
(§4)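 Log-phase NB4 cells at 0.5 × 10⁶ cells/ml were exposed to test agent alone or combined with 1 µM retinoic acid for 24, 48, 72 and 96 h. At each time point, aliquots were stained with 0.2% trypan blue, and viable and dead cells were counted on a hematocytometer.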

Assay [18] relates to NB-4. Nature of the assay: Antiproliferative activity against human NB4 cells assessed as decrease in cell viability at 1 uM after 96 hrs by trypan blue exclusion test. It is filed as functional, cell-based. Put shortly:
as §4

In assay [19] the test system is NB-4. The assay can be described thus: Induction of granulocytic differentiation in human NB4 cells at 1 uM after 24 to 96 hrs by NBT assay. In kind it is functional, cell-based. A digest of the protocol: (§5)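 NB4 cells were treated with agent, 1 µM retinoic acid, or both, for 24–96 h. Differentiation was scored as reduction of NBT to formazan after PMA stimulation. NBT-positive cells were counted in 5 non-overlapping fields at ×400 and averaged per field. Three independent experiments; mean ± SD.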

Assay [20] deals with NB-4. Nature of the assay: Acceleration of RA-induced granulocytic differentiation in human NB4 cells at 1 uM after 24 to 96 hrs by NBT assay in presence of 1 uM all-trans retinoic acid relative to control. It is filed as functional. Put shortly: as §5
In assay [21] the test system is NB-4. Nature of the assay: Induction of granulocytic differentiation in human NB4 cells at 1 uM after 48 hrs by CD11b assay (reference value: 8.5%). It is filed as functional.

The values that follow come from ChEMBL document CHEMBL3421532, “Synthesis and antiproliferative activity of α-branched α,β-unsaturated ketones in human hematological and solid cancer cell lines” (Eur J Med Chem, 2015).

Usually IC50 stands for the midpoint of a concentration-inhibition curve.

The source made the active and inactive calls. The rule behind the calls is not given here.

Turning to `C=C(C(=O)c1ccc(OC)cc1)C(O)c1ccc([N+](=O)[O-])cc1` (stereo not given), the IC50 came out at 23.8 µM in assay [1], 11 µM in assay [3] and 5.4 µM in assay [5]. Moreover, the result in assay [2], in assay [4], in [6] and in [7] was Active.
As to `CCN(CC)C/C(=C\c1ccc([N+](=O)[O-])cc1)C(=O)c1ccc(OC)cc1`, the results for the concentration for half-maximal inhibition (IC50) in assay [1], in assay [3] and in assay [5] were 22 µM, 4.3 µM and 1.2 µM, respectively. Also, the outcome in assay [8], in [9], in [2], in assay [6] and in assay [7] was Active.
Take `COc1cc2nc(N3CCCN(C)CC3)nc(NC3CCN(Cc4ccccc4)CC3)c2cc1OC`: in assay [10], the Activity is 10%.
As for `O=C(/C=C/c1cccc(S(=O)(=O)Nc2ccccc2)c1)NO` [BELINOSTAT], the figures for the Activity in assay [10] and in [11] were 13% and 20%, respectively.
In the case of `C=C(C/C(=C\c1ccc(OC(=O)c2ccccc2)cc1)C(=O)c1ccc(OC)cc1)C(=O)c1ccc(OC)cc1`, the figures for the IC50 in assay [1], in assay [3] and in assay [5] were greater than 100 µM, greater than 100 µM and 6.7 µM, respectively. Also, the outcome in assay [4] and in assay [7] was Active.
Consider `COc1ccc(C(=O)/C(=C/c2ccc([N+](=O)[O-])cc2)CC(C)C)cc1`, for which the IC50 in assay [1] was greater than 100 µM; in [3], greater than 100 µM; in assay [5], 0.6 µM. The result in assay [12], in [14] and in assay [19] was inactive. Moreover, the Activity amounted to 18.2% in [13], 87.9% in [16], 8% in [20] and 9.5% in assay [21]. Besides, the outcome in assay [15], in assay [17] and in assay [7] was Active. Also, the inhibition entry in [18] is “Active”.
`COc1cccc2c1C(=O)c1c(O)c3c(c(O)c1C2=O)C[C@@](O)(C(=O)CO)C[C@@H]3O[C@H]1C[C@H](N)[C@H](O)[C@H](C)O1` [DOXORUBICIN]: the Activity in assay [11] is 80%.
As for `CC1=C(/C=C/C(C)=C/C=C/C(C)=C/C(=O)O)C(C)(C)CCC1`, the Activity in assay [14] was 17.3%. Further, in assay [18], the result was Active.
